For test [1], the species on record is Mus musculus. In words: Percent inhibition of anti-CD3 mAb stimulated interleukin-4 release from mice splenocytes by 10 uM compound. In kind it is functional.
Test [2] is filed under the species Mus musculus. In words: Percent inhibition of anti-CD3 mAb stimulated interleukin-5 release from […] by 10 uM. Type of test: functional. In short, it runs like this:
(§1)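 D10.G4.1 Th-2 cells (4 × 10⁴/well) in medium without Rat T-STIM for 3.5 h, then exposed to drug at 10 µM for 30 min and stimulated with anti-CD3 mAb (final 1:100) for 16 h. IL-4 or IL-5 content of the supernatant is read against solvent control. Mean of three experiments, each run in duplicate.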

The species named for test [3] is Rattus norvegicus. Put plainly: Inhibition of histamine release in rat mast cells. Type of test: functional, cell-based.
The species entered for test [4] is Mus musculus. Put plainly: Percent inhibition of anti-CD3 mAb stimulated interleukin-4 release from […] by 10 uM. Type of test: functional. In short, it runs like this:
as §1

The species named for test [5] is Mus musculus. In words: Compound was evaluated for IL 4 production inhibition from mice splenocytes stimulated by anti-CD3 mAb. Type of test: functional. In short, it runs like this:
(§2)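 Th-2 clone D10.G4.1, restimulated with conalbumin (100 µg/mL) plus mitomycin C-treated AKR/J splenocytes as antigen-presenting cells, thawed and grown 3 days with Rat T-STIM. Cells at 4 × 10⁴/well, 3.5 h without T-STIM, drug 30 min (DMSO ≤0.1%). Stimulated with anti-CD3 mAb (final 1:100) for 16 h; IL-4 or IL-5 measured in supernatant. IC50 estimated over a concentration range.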

For test [6], the species on record is Mus musculus. Put plainly: Compound was evaluated for IL 5 production inhibition from mice splenocytes stimulated by anti-CD3 mAb. In kind it is functional. In short, it runs like this:
as §2

Each structure is given as a SMILES string. Activity calls are given as the source filed them. The calls are words filed in the database; no cut-off is given here. A value given as a limit tells only on which side of the number the result lay.

The inhibition is the change of the read-out against control, counted positive when it falls. The IC50 is the midpoint of a concentration-inhibition curve. A high value points to weaker potency in that assay. In the case of `O=C(Cc1cn(-c2ccc(F)cc2)c2ccccc12)Nc1ccncc1`, the inhibition at 10 µM in test [1] was determined as 31%; in test [2], 48%. This compound also yielded an IC50 in test [3] of 0.302 µM.

As for `Cc1c(CC(=O)Nc2ccncc2)c2cc(Cl)ccc2n1Cc1ccc(F)cc1`, the figures for the inhibition at 10 µM in test [1] and in test [2] were 28% and 26%, respectively.

Turning to `O=C(CCc1cn(Cc2ccc(F)cc2)c2ccccc12)Nc1ccncc1`, the inhibition at 10 µM in test [1] was 2.9%; in test [2], 22%. The same compound yielded a half-maximal inhibitory concentration (IC50) in test [3] of 0.22 µM.

For `CC(C)c1ccc2c(c1)c(CCC(=O)Nc1ccncc1)cn2Cc1ccc(F)cc1`, the inhibition entry in test [4] was “inactive”. Moreover, in test [3], the IC50 was determined as 5.34 µM.

As for `O=C(Cc1c[nH]c2ccc(F)cc12)Nc1ccncc1`, the inhibition result in test [4] is “inactive”. Further, the IC50 in test [3] was > 10 µM.

In the case of `COc1ccc2c(c1)c(CCC(=O)Nc1ccncc1)cn2Cc1ccc(F)cc1`, the inhibition entry in test [4] was “inactive”.

Regarding `O=C(Cc1cn(Cc2ccc(F)cc2)c2ccc(F)cc12)Nc1ccncc1`, the inhibition result in test [4] was “inactive”. The compound further yielded an inhibition at 10 µM in test [2] of 43%.

On to `COc1ccc2[nH]cc(CCC(=O)Nc3ccncc3)c2c1`, for which the inhibition entry in test [4] is “inactive”. Moreover, the inhibition at 10 µM in test [2] worked out at 26%.

With `O=C(Cc1cn(Cc2ccc(F)cc2)c2ccc(Cl)cc12)Nc1ccncc1`, the inhibition entry in test [4] is “inactive”. The same compound registered an inhibition at 10 µM in test [2] of 54%. Also, the IC50 in test [5] is > 10 µM; in test [6], 8.8 µM; in test [3], 0.23 µM.

Regarding `COc1ccc2c(c1)c(CCC(=O)Nc1ccncc1)cn2Cc1ccccc1`, the inhibition entry in test [4] was “inactive”. For the same compound, the IC50 in test [3] is 3.9 µM.

With `CC(C)c1ccc2[nH]cc(CCC(=O)Nc3ccncc3)c2c1`, the inhibition entry in test [4] was “inactive”. The same compound showed an inhibition at 10 µM in test [2] of 28%. Also, in test [3], the IC50 came to 3.12 µM.

As to `Cc1c(CC(=O)Nc2ccncc2)c2cc(F)ccc2n1Cc1ccc(F)cc1`, the inhibition at 10 µM was found to be 49% in test [1] and 61% in test [2]. Besides, the 50% inhibitory concentration (IC50) in test [5] amounted to 10.2 µM; in test [6], 7.87 µM; in test [3] it was 0.4 µM.

With `Cc1c(CC(=O)Nc2ccncc2)c2cc(C(C)C)ccc2n1Cc1ccc(F)cc1`, the inhibition entry in test [4] was “inactive”. The half-inhibitory concentration (IC50) in test [3] stood at 6.9 µM.

Regarding `O=C(CCc1c[nH]c2ccc(F)cc12)Nc1ccncc1`, the inhibition result in test [4] is “inactive”. Also, the inhibition at 10 µM in test [2] worked out at 25%. The 50% inhibitory concentration (IC50) in test [3] was found to be 2.21 µM.

As for `Cc1[nH]c2ccc(F)cc2c1CC(=O)Nc1ccncc1`, the inhibition entry in test [4] is “inactive”. Further, in test [3], it took 10.1 µM to reach half-maximal inhibition (IC50).

As to `O=C(Cc1c[nH]c2ccc(Cl)cc12)Nc1ccncc1`, in test [4], the inhibition result is “inactive”. In addition, the IC50 in test [3] came out at 4.5 µM.

Take `Cc1[nH]c2ccc(Cl)cc2c1CC(=O)Nc1ccncc1`: in test [4], the inhibition result was “inactive”. Besides, in test [3], the 50% inhibitory concentration (IC50) is > 10 µM.

Regarding `COc1ccc(CCN2CCC(Nc3nc4ccccc4n3Cc3ccc(F)cc3)CC2)cc1` [ASTEMIZOLE], the results for the inhibition at 10 µM in test [1] and in test [2] were 66% and 74%, respectively. For the same compound, the figures for the IC50 in test [5], in test [6] and in test [3] were 8 µM, 3.3 µM and 6.5 µM, respectively.

In the case of `O=C(CCc1cn(Cc2ccccc2)c2ccc(F)cc12)Nc1ccncc1`, the inhibition at 10 µM in test [1] came to 27%; in test [2], 42%. In addition, the concentration for half-maximal inhibition (IC50) in test [3] is 0.42 µM.

Consider `COc1ccc2[nH]cc(CC(=O)Nc3ccncc3)c2c1`, for which, in test [4], the inhibition result was “inactive”. Further, in test [3], the IC50 was > 10 µM.

For `Cc1c(CC(=O)Nc2ccncc2)c2cc(C(C)C)ccc2n1Cc1ccccc1`, the inhibition entry in test [4] is “inactive”. Testing at 10 µM in test [2] gave an inhibition of 34%. In test [3], this compound displayed a concentration for half-maximal inhibition (IC50) of 7.54 µM.

In the case of `O=C(Cc1cn(Cc2ccccc2)c2ccc(Cl)cc12)Nc1ccncc1`, the inhibition at 10 µM came out at 39% in test [1] and 49% in test [2].

`COc1ccc2c(c1)c(CC(=O)Nc1ccncc1)cn2-c1ccc(F)cc1`: the values for the inhibition at 10 µM in test [1] and in test [2] were 24% and 22%, respectively.

Consider `CC(C)c1ccc2c(c1)c(CC(=O)Nc1ccncc1)cn2Cc1ccc(F)cc1`, for which, in test [4], the inhibition result is “inactive”. Also, in test [2], the inhibition at 10 µM came out at 23%.

In the case of `O=C(CCc1c[nH]c2ccc(Cl)cc12)Nc1ccncc1`, the inhibition at 10 µM in test [1] worked out at 26%; in test [2], 25%. Further, 1.46 µM corresponded to half-maximal inhibition in test [3] (IC50).

For `O=C(CCc1cn(Cc2ccc(F)cc2)c2ccc(Cl)cc12)Nc1ccncc1`, the inhibition entry in test [4] is “inactive”. Further, the inhibition at 10 µM in test [2] came to 41%. For the same compound, in test [3], the IC50 stood at 1.3 µM.

Regarding `COc1ccc2c(c1)c(CC(=O)Nc1ccncc1)c(C)n2Cc1ccc(F)cc1`, in test [4], the inhibition entry was “inactive”. Further, in test [2], the inhibition at 10 µM worked out at 22%. In test [3], the half-inhibitory concentration (IC50) was determined as 5 µM.

Consider `Cc1c(CC(=O)Nc2ccncc2)c2cc(F)ccc2n1Cc1ccccc1`, for which the inhibition result in test [4] is “inactive”. The compound further returned an inhibition at 10 µM in test [2] of 41%. The compound also had an IC50 in test [3] of 0.48 µM.

For `CC(C)c1ccc2c(c1)c(CCC(=O)Nc1ccncc1)cn2Cc1ccccc1`, the inhibition entry in test [4] is “inactive”. For the same compound, at 10 µM the inhibition in test [2] was 25%. This compound yielded a concentration for half-maximal inhibition (IC50) in test [3] of 6 µM.

Turning to `COc1ccc2[nH]c(C)c(CC(=O)Nc3ccncc3)c2c1`, the inhibition entry in test [4] is “inactive”.

For the compound `COc1ccc2c(c1)c(CC(=O)Nc1ccncc1)cn2Cc1ccccc1`, the inhibition at 10 µM in test [1] amounted to 33%; in test [2], 38%. The compound further registered an IC50 in test [3] of 2.8 µM.

For the compound `O=C(Cc1cn(Cc2ccc(F)cc2)c2cc(O)ccc12)Nc1ccncc1`, the values for the inhibition at 10 µM in test [1] and in test [2] were 29% and 37%, respectively. The compound also came in with a 50% inhibitory concentration (IC50) in test [3] of 0.94 µM.

With `O=C(CCc1cn(Cc2ccccc2)c2ccc(Cl)cc12)Nc1ccncc1`, in test [4], the inhibition entry was “inactive”. Also, the IC50 in test [3] turned out to be 0.74 µM.

As to `O=C(CCc1cn(Cc2ccc(F)cc2)c2ccc(F)cc12)Nc1ccncc1`, the inhibition result in test [4] is “inactive”. Further, in test [2], testing at 10 µM gave an inhibition of 37%. The compound further had an IC50 in test [3] of 0.38 µM.

For `CC(C)c1ccc2[nH]cc(CC(=O)Nc3ccncc3)c2c1`, the inhibition at 10 µM in test [1] amounted to 33%; in test [2], 29%. Moreover, in test [3], the IC50 turned out to be 4.92 µM.

Regarding `COc1ccc2c(CC(=O)Nc3ccncc3)cn(Cc3ccc(F)cc3)c2c1`, the figures for the inhibition at 10 µM in test [1] and in test [2] were 51% and 76%, respectively. The IC50 in test [5] was found to be 9.8 µM; in test [6], 2.28 µM; in test [3], 0.33 µM.

In the case of `O=C(Cc1cn(Cc2ccccc2)c2ccc(F)cc12)Nc1ccncc1`, the inhibition entry in test [4] is “inactive”. Moreover, at 10 µM the inhibition in test [2] was 48%. Moreover, half-maximal inhibition in test [3] (IC50) required 0.06 µM.

`O=C(CCCc1cn(Cc2ccc(F)cc2)c2ccccc12)Nc1ccncc1`: the values for the inhibition at 10 µM in test [1] and in test [2] were 31% and 42%, respectively. In test [3], this compound yielded an IC50 of 0.51 µM.

For `Cc1[nH]c2ccc(C(C)C)cc2c1CC(=O)Nc1ccncc1`, the inhibition result in test [4] was “inactive”. Half-maximal inhibition in test [3] (IC50) required 2.8 µM.

Consider `O=C(Cc1cn(-c2ccc(F)cc2)c2ccc(F)cc12)Nc1ccncc1`, for which the values for the inhibition at 10 µM in test [1] and in test [2] were 51% and 71%, respectively. The values for the half-inhibitory concentration (IC50) in test [5] and in test [6] were 9.7 µM and 4.56 µM, respectively.

These data come from ChEMBL document CHEMBL1132585, “New N-(pyridin-4-yl)-(indol-3-yl)acetamides and propanamides as antiallergic agents” (J Med Chem, 1999).
